Data: ChEMBL document CHEMBL1145345, “Galactosyl derivatives of L-arginine and D-arginine: synthesis, stability, cell permeation, and nitric oxide production in pituitary GH3 cells” (J Med Chem, 2006)
The source made the active and inactive calls. The calls are words filed in the database; no cut-off is given here.

Tests used:
Assay type in all cases: functional, cell-based
GH3 [1] = experiment: Area under DAF2 monitored nitrite production in GH3 cells-incubation period curve
AEC = experiment: Increase in DAF2 monitored NO production in BAEC at 10 mM after 30 mins; conditions: Bos taurus
Procedure, shortened: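 Bovine aortic endothelial cells grown in DMEM/10% FBS, exposed to 10 mM compound in normal Krebs solution (pH 7.4) for 30 min at 37 °C. Then loaded with 10 µM DAF-2DA for 30 min, fixed with 4% paraformaldehyde for 5 min, and imaged by fluorescence microscopy (ex/em 495/515 nm). Output is % of Krebs-only control fluorescence.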

GH3 [2] = experiment: Increase in DAF2 monitored NO production in GH3 cells at 30 mins
Procedure, shortened: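 GH3 cells in F10 with 10% FBS and 15% horse serum, treated 30 min at 37 °C with 3, 10 or 30 mM compound in normal Krebs (pH 7.4). Loaded with 10 µM DAF-2DA for 30 min, fixed in 4% paraformaldehyde, and fluorescence read by densitometry at 495/515 nm. Reported as % of Krebs-only control; mean ± S.E. of three values from three sessions.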

GH3 [3] = experiment: Increase in DAF2 monitored nitrite production in GH3 cells at 30 mins

Row | Compound | AUC (GH3 [1]) [ng·h/mL] | Activity (AEC) | Activity (GH3 [2]) | Activity (GH3 [3])
1 | N=C(N)NCCC[C@H](N)C(=O)O | 1390 | Active | – | –
2 | N=C(N)NCCC[C@@H](N)C(=O)O | 2470 | Active | – | –
3 | NC(N)=NCCC[C@H](N)C(=O)OC[C@H]1O[C@H](O)[C@H](O)[C@@H](O)[C@H]1O | – | Active | Active | Active
4 | NC(N)=NCCC[C@@H](N)C(=O)OC[C@H]1O[C@H](O)[C@H](O)[C@@H](O)[C@H]1O | 7500 | Active | – | –
